Data as given in ChEMBL document CHEMBL4610117 (J Med Chem, 2020).
Active and inactive are the calls of the source. The rule behind the calls is not given here.

Tests used:
[1] = Clearance in NMRI mouse at 0.3 to 0.5 mg/kg, iv administered as bolus dose by LC-MS/MS analysis; type: ADME, organism-based; details: in vivo
SU-DHL-8 [2] = experiment: Antitumor activity against human SUDHL8 cells harboring ATM K1964E mutant xenografted in CB-17 mouse assessed as tumor growth at 50 mg/kg, po bid dosed every 3 days followed by 4 days interval relative to control; type: functional
Method in brief: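 SU-DHL-8 (ATM K1964E) GCB-DLBCL cell line-derived xenograft in female C.B-17 SCID mice, n = 9/group. Oral dosing at 50 mg/kg b.i.d. on an intermittent schedule of 3 days on/4 days off. Treatment-to-control (T/C) ratio versus vehicle.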

[3] = target: Serine/threonine-protein kinase mTOR (Homo sapiens, UniProt P42345); experiment: Binding affinity to wild-type human partial length mTOR (L1382 to W2549 residues) expressed in mammalian expression system by Kinomescan method
[4] = Protein binding in rat plasma assessed as unbound fraction at 3 uM measured after 7 hrs by LC-MS/MS analysis; type: ADME, cell-free
SUM149PT = experiment: Antitumor activity against human SUM149 cells xenografted in nude mouse assessed as tumor growth at 20 mg/kg, po bid dosed every 3 days followed by 4 days interval in presence of olaparib relative to control; type: functional
Method in brief: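 SUM149 human TNBC xenograft in nude mice, n = 10/group. Oral 20 mg/kg b.i.d., 3 days on/4 days off, combined with olaparib 50 mg/kg q.d. i.p. T/C ratio versus vehicle and the monotherapies; body weight loss was monitored.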

SU-DHL-8 [5] = experiment: Antiproliferative activity against human SUDHL8 cells assessed as reduction in cell viability measured after 4 days by celltiter-glo luminescent assay; type: functional, cell-based; details: SU-DHL-8, 96 h
[6] = Inhibition of PI3K/AKT/mTOR signaling pathway in human MCF7 cells assessed as reduction in AKT phosphorylation at Ser473 residues measured after 30 mins by HTRF assay; details: MCF7, 0.5 h
[7] = Maximum oral bioavailability in dog liver microsomes based well stirred liver model at 1 uM measured after 2 to 60 mins in presence of NADP by LC-MS/MS analysis; type: ADME, Canis lupus familiaris, Microsome; details: read-out: Fmax
[8] = Oral bioavailability in Beagle dog at 0.6 to 1 mg/kg by LC-MS/MS analysis; type: ADME, organism-based, Canis lupus familiaris; details: in vivo
[9] = target: Serine-protein kinase ATM (Homo sapiens, UniProt Q13315); experiment: Inhibition of N-terminally FLAG-tagged recombinant full-length ATM (unknown origin) expressed in […] cells using biotin-PEG2-SVEPPLSQETFSD as substrate preincubated for 15 mins followed by substrate addition and measured after 90 mins by TR-FRET assay
Method in brief: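 Full-length N-terminal FLAG ATM from HEK293-6E, anti-FLAG purified, typically 15 nM. Compound was pre-bound 15 min at 22 °C in HEPES pH 7.0 buffer with MgCl2, KCl, DTT, BSA and Igepal. The reaction ran with 10 μM ATP and 1 μM peptide (final) for 90 min at 22 °C and was stopped with EDTA, streptavidin-XL665 and Eu anti-phospho-p53(Ser15). […] 11 concentrations, 20 μM–0.07 nM, in duplicate.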

[10] = target: Serine/threonine-protein kinase RIO2 (Homo sapiens, UniProt Q9BVS4); experiment: Binding affinity to wild-type human partial length RIOK2 (M1 to D313 residues) expressed in mammalian expression system by Kinomescan method
Sequence of Serine/threonine-protein kinase RIO2 (Q9BVS4 whole entry, the tested form may be a part): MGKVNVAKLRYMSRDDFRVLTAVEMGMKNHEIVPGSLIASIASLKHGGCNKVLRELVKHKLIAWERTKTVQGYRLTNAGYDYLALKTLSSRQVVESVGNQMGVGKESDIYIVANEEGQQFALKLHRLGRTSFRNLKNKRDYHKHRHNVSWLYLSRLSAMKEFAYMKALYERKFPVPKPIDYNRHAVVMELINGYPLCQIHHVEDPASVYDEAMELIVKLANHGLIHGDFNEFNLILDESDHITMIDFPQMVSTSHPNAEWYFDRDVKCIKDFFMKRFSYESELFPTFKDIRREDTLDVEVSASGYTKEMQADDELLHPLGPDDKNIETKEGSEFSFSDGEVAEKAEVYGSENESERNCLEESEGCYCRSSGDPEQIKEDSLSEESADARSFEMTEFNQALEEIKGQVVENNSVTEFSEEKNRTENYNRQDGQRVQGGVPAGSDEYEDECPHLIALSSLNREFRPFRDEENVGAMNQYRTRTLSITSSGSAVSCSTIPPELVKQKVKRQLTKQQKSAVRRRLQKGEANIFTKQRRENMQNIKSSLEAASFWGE

[11] = Apparent half life in NMRI mouse at 0.3 to 0.5 mg/kg, iv administered as bolus dose by LC-MS/MS analysis; type: ADME, organism-based; details: in vivo
[12] = Volume of distribution at steady state in NMRI mouse at 0.3 to 0.5 mg/kg, iv administered as bolus dose by LC-MS/MS analysis; type: ADME, organism-based; details: in vivo
[13] = Clearance in Wistar rat at 0.3 to 0.5 mg/kg, iv administered as bolus dose by LC-MS/MS analysis; type: ADME, organism-based; details: in vivo
[14] = Clearance in rat liver microsomes at 1 uM measured after 2 to 60 mins in presence of NADP by LC-MS/MS analysis; type: ADME, Microsome
[15] = Maximum oral bioavailability in mouse liver microsomes based well stirred liver model at 1 uM measured after 2 to 60 mins in presence of NADP by LC-MS/MS analysis; type: ADME, Microsome; details: read-out: Fmax
[16] = Volume of distribution at steady state in Beagle dog at 0.3 to 0.5 mg/kg, iv administered as bolus dose by LC-MS/MS analysis; type: ADME, organism-based, Canis lupus familiaris; details: in vivo, read-out: Vdss
[17] = Antitumor activity against human CR5038 cells xenografted in NOD/SCID mouse assessed as tumor growth at 20 mg/kg, po qd dosed every 2 days followed by 5 days interval for 2 weeks and subsequent dosing at 10 mg/kg in presence of carboplatin relative to control; type: functional
Method in brief: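 CR5038 human CRC PDX in NOD/SCID mice, n = 10/group. Oral dosing q.d. at 20 mg/kg, reduced to 10 mg/kg from day 14, 2 days on/5 days off. Combined with carboplatin 40 mg/kg i.p. once weekly (1 day on/6 days off). T/C ratio reported versus vehicle and the monotherapies; body weight was monitored.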

[18] = Clearance in human hepatocytes at 1 uM measured after 2 to 90 mins by LC-MS/MS analysis; type: ADME, cell-based, Hepatocyte
[19] = Clearance in Beagle dog at 0.3 to 0.5 mg/kg, iv administered as bolus dose by LC-MS/MS analysis; type: ADME, organism-based, Canis lupus familiaris; details: in vivo
[20] = Protein binding in human plasma assessed as unbound fraction at 3 uM measured after 7 hrs by LC-MS/MS analysis; type: ADME, cell-free
[21] = target: DNA-dependent protein kinase catalytic subunit (Homo sapiens, UniProt P78527); experiment: Inhibition of DNA-PK (unknown origin)
[22] = Apparent half life in Beagle dog at 0.3 to 0.5 mg/kg, iv administered as bolus dose by LC-MS/MS analysis; type: ADME, organism-based, Canis lupus familiaris; details: in vivo, read-out: t1/2(app) (converted)
[23] = target: Phosphatidylinositol 4,5-bisphosphate 3-kinase catalytic subunit beta isoform (Homo sapiens, UniProt P42338); experiment: Inhibition of PI3Kbeta (unknown origin)
Sequence of Phosphatidylinositol 4,5-bisphosphate 3-kinase catalytic subunit beta isoform (P42338 whole entry, canonical isoform): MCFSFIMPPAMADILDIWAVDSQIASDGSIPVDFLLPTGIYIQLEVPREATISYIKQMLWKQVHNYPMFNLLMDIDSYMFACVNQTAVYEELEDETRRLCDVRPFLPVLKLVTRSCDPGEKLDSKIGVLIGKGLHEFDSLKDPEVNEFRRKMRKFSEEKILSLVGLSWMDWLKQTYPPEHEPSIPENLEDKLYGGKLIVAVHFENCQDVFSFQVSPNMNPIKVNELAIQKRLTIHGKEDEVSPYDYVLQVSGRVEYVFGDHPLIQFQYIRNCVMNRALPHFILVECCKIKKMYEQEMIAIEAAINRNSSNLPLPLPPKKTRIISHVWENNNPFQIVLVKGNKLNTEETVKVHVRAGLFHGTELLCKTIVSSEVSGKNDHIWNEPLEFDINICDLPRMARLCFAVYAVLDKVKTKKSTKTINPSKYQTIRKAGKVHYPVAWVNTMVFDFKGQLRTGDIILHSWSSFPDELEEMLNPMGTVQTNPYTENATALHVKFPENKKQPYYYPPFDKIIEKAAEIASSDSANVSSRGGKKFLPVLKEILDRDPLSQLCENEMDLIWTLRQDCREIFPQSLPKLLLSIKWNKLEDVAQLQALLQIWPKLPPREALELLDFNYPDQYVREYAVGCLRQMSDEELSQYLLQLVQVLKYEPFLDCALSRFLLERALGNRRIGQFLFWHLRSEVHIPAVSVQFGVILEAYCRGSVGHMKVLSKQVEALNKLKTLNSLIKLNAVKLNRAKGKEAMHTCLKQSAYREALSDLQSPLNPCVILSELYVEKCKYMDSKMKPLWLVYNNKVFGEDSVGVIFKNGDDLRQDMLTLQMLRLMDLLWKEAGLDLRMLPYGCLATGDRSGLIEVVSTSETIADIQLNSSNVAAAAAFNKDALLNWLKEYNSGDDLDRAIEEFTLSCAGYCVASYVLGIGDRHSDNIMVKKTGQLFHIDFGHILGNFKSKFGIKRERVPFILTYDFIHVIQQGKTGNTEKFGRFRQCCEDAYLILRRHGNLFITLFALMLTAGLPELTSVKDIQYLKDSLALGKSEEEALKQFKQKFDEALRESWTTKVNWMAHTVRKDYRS

[24] = Toxicity in nude mouse xenografted with human SUM149 cells assessed as body weight loss at 20 mg/kg, po bid dosed every 3 days followed by 4 days interval in presence of olaparib relative to control; type: organism-based, SUM149PT; details: in vivo
[25] = target: Serine/threonine-protein kinase ATR (Homo sapiens, UniProt Q13535); experiment: In vivo inhibition of ATR in human SUDHL8 cells harboring ATM K1964E mutant xenografted CB-17 mouse assessed as change in pH2AX level at 50 mg/kg, po bid dosed every 3 days followed by 4 days interval; type: functional, organism-based
Sequence of Serine/threonine-protein kinase ATR (Q13535 whole entry, looked up): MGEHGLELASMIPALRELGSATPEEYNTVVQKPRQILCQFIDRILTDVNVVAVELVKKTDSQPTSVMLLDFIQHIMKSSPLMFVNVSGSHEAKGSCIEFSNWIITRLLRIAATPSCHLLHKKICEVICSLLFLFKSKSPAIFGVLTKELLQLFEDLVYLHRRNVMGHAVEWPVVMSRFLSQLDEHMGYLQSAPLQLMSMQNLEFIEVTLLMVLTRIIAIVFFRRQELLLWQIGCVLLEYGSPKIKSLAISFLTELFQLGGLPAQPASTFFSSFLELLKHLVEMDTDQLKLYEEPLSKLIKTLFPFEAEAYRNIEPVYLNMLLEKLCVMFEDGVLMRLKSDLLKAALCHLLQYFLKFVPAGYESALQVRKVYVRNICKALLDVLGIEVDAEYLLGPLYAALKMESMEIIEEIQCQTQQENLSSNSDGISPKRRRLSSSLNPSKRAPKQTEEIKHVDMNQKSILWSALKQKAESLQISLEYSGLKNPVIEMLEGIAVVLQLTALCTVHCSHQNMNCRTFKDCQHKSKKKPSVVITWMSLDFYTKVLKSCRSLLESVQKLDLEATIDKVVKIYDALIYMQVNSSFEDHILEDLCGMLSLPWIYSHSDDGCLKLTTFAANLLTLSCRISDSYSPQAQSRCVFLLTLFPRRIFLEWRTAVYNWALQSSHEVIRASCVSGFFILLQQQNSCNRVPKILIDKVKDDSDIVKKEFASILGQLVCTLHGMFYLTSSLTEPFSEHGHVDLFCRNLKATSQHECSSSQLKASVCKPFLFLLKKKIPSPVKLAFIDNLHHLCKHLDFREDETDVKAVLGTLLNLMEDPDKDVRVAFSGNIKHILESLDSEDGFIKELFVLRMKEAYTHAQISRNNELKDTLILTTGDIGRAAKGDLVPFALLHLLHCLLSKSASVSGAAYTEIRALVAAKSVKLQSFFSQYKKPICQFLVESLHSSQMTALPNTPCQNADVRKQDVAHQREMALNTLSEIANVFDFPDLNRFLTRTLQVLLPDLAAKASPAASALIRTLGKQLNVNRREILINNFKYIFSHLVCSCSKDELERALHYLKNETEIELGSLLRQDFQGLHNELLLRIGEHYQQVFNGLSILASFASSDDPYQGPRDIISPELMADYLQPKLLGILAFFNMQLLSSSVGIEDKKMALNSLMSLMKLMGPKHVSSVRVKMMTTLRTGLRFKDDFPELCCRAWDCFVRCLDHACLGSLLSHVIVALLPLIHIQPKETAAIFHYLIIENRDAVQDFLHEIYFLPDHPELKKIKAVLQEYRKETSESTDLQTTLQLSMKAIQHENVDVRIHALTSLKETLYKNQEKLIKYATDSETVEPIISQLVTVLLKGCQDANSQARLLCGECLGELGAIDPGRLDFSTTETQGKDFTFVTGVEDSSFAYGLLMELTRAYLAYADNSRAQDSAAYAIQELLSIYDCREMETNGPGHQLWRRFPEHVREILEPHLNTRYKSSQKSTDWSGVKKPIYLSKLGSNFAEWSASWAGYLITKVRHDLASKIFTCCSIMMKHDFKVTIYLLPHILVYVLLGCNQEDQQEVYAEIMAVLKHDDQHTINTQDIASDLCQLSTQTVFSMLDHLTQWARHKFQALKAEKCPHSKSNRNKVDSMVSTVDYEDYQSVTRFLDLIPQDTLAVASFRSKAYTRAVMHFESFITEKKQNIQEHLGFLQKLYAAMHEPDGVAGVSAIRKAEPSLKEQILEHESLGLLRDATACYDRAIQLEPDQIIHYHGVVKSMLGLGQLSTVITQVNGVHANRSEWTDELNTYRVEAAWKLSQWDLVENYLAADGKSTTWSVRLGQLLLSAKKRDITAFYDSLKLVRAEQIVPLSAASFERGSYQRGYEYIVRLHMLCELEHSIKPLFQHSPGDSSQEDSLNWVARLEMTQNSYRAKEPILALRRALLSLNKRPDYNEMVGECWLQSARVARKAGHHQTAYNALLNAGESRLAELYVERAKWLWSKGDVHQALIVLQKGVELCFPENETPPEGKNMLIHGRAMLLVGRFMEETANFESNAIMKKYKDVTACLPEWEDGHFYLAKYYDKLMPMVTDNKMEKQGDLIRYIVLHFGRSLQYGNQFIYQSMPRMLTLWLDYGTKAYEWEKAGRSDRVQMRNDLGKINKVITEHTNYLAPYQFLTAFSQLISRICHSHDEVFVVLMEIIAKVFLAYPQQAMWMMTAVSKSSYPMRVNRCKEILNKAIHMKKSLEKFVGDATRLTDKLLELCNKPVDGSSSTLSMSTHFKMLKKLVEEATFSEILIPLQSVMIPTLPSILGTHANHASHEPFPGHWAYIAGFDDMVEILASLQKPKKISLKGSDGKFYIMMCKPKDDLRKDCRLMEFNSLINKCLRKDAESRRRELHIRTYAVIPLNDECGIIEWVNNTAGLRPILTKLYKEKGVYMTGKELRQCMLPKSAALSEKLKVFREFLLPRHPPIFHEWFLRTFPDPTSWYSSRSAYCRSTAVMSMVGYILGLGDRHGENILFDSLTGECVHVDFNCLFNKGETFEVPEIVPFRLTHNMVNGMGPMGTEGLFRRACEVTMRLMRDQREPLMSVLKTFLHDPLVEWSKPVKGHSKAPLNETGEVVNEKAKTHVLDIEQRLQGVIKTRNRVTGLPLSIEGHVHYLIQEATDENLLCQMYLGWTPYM

[26] = Oral bioavailability in Wistar rat at 0.6 to 1 mg/kg by LC-MS/MS analysis; type: ADME, organism-based; details: in vivo
[27] = Apparent half life in Wistar rat at 0.3 to 0.5 mg/kg, iv administered as bolus dose by LC-MS/MS analysis; type: ADME, organism-based; details: in vivo, read-out: t1/2(app) (converted)
[28] = Volume of distribution at steady state in Wistar rat at 0.3 to 0.5 mg/kg, iv administered as bolus dose by LC-MS/MS analysis; type: ADME, organism-based; details: in vivo, read-out: Vdss
[29] = Clearance in Han-Wistar rat hepatocytes at 1 uM measured after 2 to 90 mins by LC-MS/MS analysis; type: ADME, cell-based, Hepatocyte

C[C@@H]1COCCN1c1cc(-c2ccnn2C)c2ccnc(-c3ccn[nH]3)c2n1 [ELIMUSERTIB]
CL [1]: 3.5 L/h/kg
T/C (SU-DHL-8 [2]): -0.03
Kd [3]: 24 nM
fraction unbound at 7 h, 3 µM [4]: 0.17
T/C (SUM149PT): -0.06
IC50 (SU-DHL-8 [5]): 9 nM
IC50 [6]: 35 nM
Fh at 1 µM [7]: 54%
bioavailability [8]: 51%
IC50 [9]: 1420 nM
Kd [10]: 660 nM
t1/2(app) [11]: 10.2 min
Vdss [12]: 8.8 L/kg
clearance [13]: 20 mL/min/kg
CLH [14]: 0.52 L/h/kg
Fh at 1 µM [15]: 44%
Vd [16]: 1 L/kg
T/C [17]: 0.34
CLH [18]: 0.41 L/h/kg
clearance [19]: 13.2 mL/min/kg
fraction unbound at 7 h, 3 µM [20]: 0.03
IC50 [21]: 332 nM
half-life [22]: 60 min
IC50 [23]: 3.27 µM
Activity [24]: < 10%
inhibition [25]: Active
bioavailability [26]: 87%
half-life [27]: 78 min
Vd [28]: 1.7 L/kg
CLH [29]: 0.74 L/h/kg
